In ChEMBL document CHEMBL1156708, “Enamines as novel antibacterials and their structure-activity relationships” (2008):
Converted amounts (≈) assume the structure as drawn.

Key:
Assay type in all cases: functional
Bacillus subtilis = experiment: Antibacterial activity against Bacillus subtilis ATCC 6633 after 24 hrs by MTT assay; conditions: ATCC 6633, 24 h
In short: (§1)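 Broth microdilution MIC in MH medium; compounds from 50 mg/mL DMSO stock serially diluted in medium in microtitration plates. Inoculum about 10⁵ cfu/mL; incubated at 37 °C for 24 h. MIC read visually, then PBS containing 2 mg MTT/mL added per well; after 12 h further incubation at room temperature, OD read at 550 nm.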

Escherichia coli = experiment: Antibacterial activity against Escherichia coli ATCC 35218 after 24 hrs by MTT assay; conditions: ATCC 35218, 24 h; in short: as §1
Pseudomonas fluorescens = experiment: Antibacterial activity against Pseudomonas fluorescens ATCC 13525 after 24 hrs by MTT assay; conditions: ATCC 13525, 24 h; in short: as §1
Staphylococcus aureus = experiment: Antibacterial activity against Staphylococcus aureus ATCC 6538 after 24 hrs by MTT assay; conditions: ATCC 6538, 24 h; in short: as §1
Aspergillus niger = experiment: Antifungal activity against Aspergillus niger ATCC 16404 after 48 hrs by MTT assay; conditions: ATCC 16404, 48 h
In short: (§2)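 MIC determined by serial dilution in RPMI-1640 medium in microtitration plates, compounds from 50 mg/mL DMSO stock. Fungal suspension about 10⁵ cfu/mL, incubated at 37 °C for 48 h. Visual MIC reading followed by addition of PBS with 2 mg MTT/mL; OD at 550 nm measured after 12 h at room temperature.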

Candida albicans = experiment: Antifungal activity against Candida albicans ATCC 10231 after 48 hrs by MTT assay; conditions: ATCC 10231, 48 h; in short: as §2
Trichophyton rubrum = experiment: Antifungal activity against Trichophyton rubrum ATCC 10218 after 48 hrs by MTT assay; conditions: ATCC 10218, 48 h; in short: as §2

| Structure (SMILES) | MIC (Bacillus subtilis) | MIC (Escherichia coli) | MIC (Pseudomonas fluorescens) | MIC (Staphylococcus aureus) | MIC (Aspergillus niger) | MIC (Candida albicans) | MIC (Trichophyton rubrum) |
| --- | --- | --- | --- | --- | --- | --- | --- |
| CCOC(=O)/C(=C\Nc1cc(Cl)cc(Cl)c1)c1ccc(Cl)cc1 | > 50 µg/mL | > 50 µg/mL | > 50 µg/mL | > 50 µg/mL | > 50 µg/mL | > 50 µg/mL | > 50 µg/mL |
| CCOC(=O)/C(=C/Nc1cc(Cl)cc(Cl)c1)c1ccc(Cl)cc1 | > 50 µg/mL | > 50 µg/mL | 25.7 µg/mL (≈ 69.3 µM) | 1.1 µg/mL (≈ 2.97 µM) | > 50 µg/mL | > 50 µg/mL | > 50 µg/mL |
| CCOC(=O)/C(=C\Nc1cc(F)cc(F)c1)c1ccc(Cl)cc1 | > 50 µg/mL | > 50 µg/mL | > 50 µg/mL | > 50 µg/mL | > 50 µg/mL | > 50 µg/mL | > 50 µg/mL |
| CCOC(=O)/C(=C/Nc1cc(F)cc(F)c1)c1ccc(Cl)cc1 | 48.2 µg/mL (≈ 143 µM) | 13.5 µg/mL (≈ 40 µM) | 31.5 µg/mL (≈ 93.3 µM) | 1.9 µg/mL (≈ 5.63 µM) | > 50 µg/mL | > 50 µg/mL | > 50 µg/mL |
| CCOC(=O)/C(=C/Nc1cc(OC)cc(OC)c1)c1ccc(Cl)cc1 | > 50 µg/mL | > 50 µg/mL | 1.6 µg/mL (≈ 4.42 µM) | 0.9 µg/mL (≈ 2.49 µM) | > 50 µg/mL | > 50 µg/mL | > 50 µg/mL |
| CCOC(=O)/C(=C\Nc1cc(OC)cc(OC)c1)c1ccc(Cl)cc1 | > 50 µg/mL | > 50 µg/mL | 36.3 µg/mL (≈ 100 µM) | > 50 µg/mL | > 50 µg/mL | > 50 µg/mL | > 50 µg/mL |
| CCOC(=O)/C(=C/Nc1ccc(Cl)cc1Cl)c1ccc(Cl)cc1 | > 50 µg/mL | > 50 µg/mL | 7.1 µg/mL (≈ 19.2 µM) | 12.3 µg/mL (≈ 33.2 µM) | > 50 µg/mL | > 50 µg/mL | > 50 µg/mL |
| CCOC(=O)/C(=C\Nc1ccc(F)cc1)c1ccc(Cl)cc1 | 49.8 µg/mL (≈ 156 µM) | 43.4 µg/mL (≈ 136 µM) | > 50 µg/mL | > 50 µg/mL | > 50 µg/mL | > 50 µg/mL | > 50 µg/mL |
| CCOC(=O)/C(=C\Nc1cc(Br)c(OC)c(Br)c1)c1ccc(Cl)cc1 | 43.3 µg/mL (≈ 88.4 µM) | 48.6 µg/mL (≈ 99.3 µM) | 48.1 µg/mL (≈ 98.2 µM) | 47.7 µg/mL (≈ 97.4 µM) | > 50 µg/mL | > 50 µg/mL | > 50 µg/mL |
| CCOC(=O)/C(=C/Nc1ccc(F)cc1)c1ccc(Cl)cc1 | > 50 µg/mL | > 50 µg/mL | > 50 µg/mL | 35.6 µg/mL (≈ 111 µM) | > 50 µg/mL | > 50 µg/mL | > 50 µg/mL |
| CCOC(=O)/C(=C/Nc1ccc(O)cc1)c1ccc(Cl)cc1 | > 50 µg/mL | > 50 µg/mL | 1.5 µg/mL (≈ 4.72 µM) | 0.5 µg/mL (≈ 1.57 µM) | > 50 µg/mL | > 50 µg/mL | > 50 µg/mL |
| CCOC(=O)/C(=C/Nc1ccccc1F)c1ccc(Cl)cc1 | > 50 µg/mL | > 50 µg/mL | > 50 µg/mL | 41.2 µg/mL (≈ 129 µM) | > 50 µg/mL | > 50 µg/mL | > 50 µg/mL |
| CCOC(=O)/C(=C\Nc1cc(Br)c(OCc2ccccc2)c(Br)c1)c1ccc(Cl)cc1 | > 50 µg/mL | > 50 µg/mL | > 50 µg/mL | > 50 µg/mL | > 50 µg/mL | > 50 µg/mL | > 50 µg/mL |
| CCOC(=O)/C(=C/Nc1cc(Br)c(OCc2ccccc2)c(Br)c1)c1ccc(Cl)cc1 | > 50 µg/mL | > 50 µg/mL | 8.5 µg/mL (≈ 15 µM) | 3.4 µg/mL (≈ 6.01 µM) | > 50 µg/mL | > 50 µg/mL | > 50 µg/mL |
